Experiment [1] concerns the target Delta-type opioid receptor (Homo sapiens) (UniProt P41143). Description: Displacement of [3H]DADLE from human recombinant delta opioid receptor expressed in Chem-1 (RBL) cells at 100 nM incubated for 60 mins by radiometric scintillation analysis. It counts as cell-based. The method in brief: (§1)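 δ receptor: membranes of human recombinant Chem-1 (RBL) cells with [3H]DADLE 0.5 nM. Nonspecific binding defined with 10 μM naltrexone. Incubated 60 min at room temperature. Test concentrations 0.1 and 10 μM. Bound ligand collected by rapid vacuum filtration on glass fiber filters, followed by ice-cold buffer rinses. Read-out is percent displacement.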

For experiment [2], the target named is Kappa-type opioid receptor (Homo sapiens) (UniProt P41145). Description: Displacement of [3H]U69593 from human recombinant kappa opioid receptor expressed in Chem-1 (RBL) cells at 100 nM incubated for 60 mins by radiometric scintillation analysis. It counts as cell-based. The method in brief: (§2)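 κ receptor: human recombinant RBL cell membranes with [3H]U69,593 0.5 nM. Nonspecific binding defined with 10 μM naloxone. Incubated 60 min at room temperature. Screened at 0.1 and 10 μM. Bound fraction separated by vacuum filtration on glass fiber filters with ice-cold buffer washes. Read-out is percent displacement.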

Experiment [3] addresses T1, Mu-type opioid receptor (Homo sapiens, UniProt P35372). Description: biochemical. It counts as cell-based, HEK293.
The target of experiment [4] is T1, Mu-type opioid receptor. Description: Displacement of [3H]DAMGO from human recombinant mu opioid receptor expressed in HEK293 cells at 100 nM incubated for 120 mins by radiometric scintillation analysis. It counts as cell-based. Summed up:
(§3)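 Nonspecific binding defined with 10 μM naloxone. Incubation 120 min at room temperature. Compounds at 0.1 and 10 μM. Rapid vacuum filtration through presoaked glass fiber filters, rinsed with ice-cold buffer. Read-out is percent displacement.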

Experiment [5] addresses T1, Mu-type opioid receptor. Description: Displacement of [3H]DAMGO from human recombinant mu opioid receptor expressed in HEK293 cells at 10000 nM incubated for 120 mins by radiometric scintillation analysis. It counts as cell-based. The method in brief: as §3
Experiment [6] has as its target Delta-type opioid receptor (Homo sapiens) (UniProt P41143). Description: Displacement of [3H]DADLE from human recombinant delta opioid receptor expressed in Chem-1 (RBL) cells at 10000 nM incubated for 60 mins by radiometric scintillation analysis. Type of experiment: cell-based. Summed up: as §1
The target in experiment [7] is Kappa-type opioid receptor (Homo sapiens) (UniProt P41145). Description: Displacement of [3H]U69593 from human recombinant kappa opioid receptor expressed in Chem-1 (RBL) cells at 10000 nM incubated for 60 mins by radiometric scintillation analysis. It counts as cell-based. The method in brief: as §2
The subject of experiment [8] is Rattus norvegicus. Description: Antinociceptive activity in iv dosed Sprague-Dawley rat assessed as hot plate latency compound administered as cumulative dose at 5 mins intervals by Hot-plate test. It counts as functional. Summed up: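 Adult female and male Sprague-Dawley rats (10 weeks, n = 6, three per sex) with right external jugular vein catheter. Vehicle 5% Tween 80 + 5% propylene glycol in sterile water, 1.0 mL/kg i.v. After baseline, vehicle then ascending cumulative doses every 5 min, then naltrexone 0.1 mg/kg i.v. Plate at 52 °C, 60 s cutoff.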

The test system of experiment [9] is Rattus norvegicus. Description: Antinociceptive activity in iv dosed Sprague-Dawley rat assessed as hot plate latency compound administered as cumulative dose at 5 mins intervals in presence of naltrexone by Hot-plate test. Type of experiment: functional, organism-based. Summed up:
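Adult female and male Sprague-Dawley rats (10 weeks, n = 6, three per sex) with right external jugular vein catheter. Vehicle 5% Tween 80 + 5% propylene glycol in sterile water, 1.0 mL/kg i.v. After baseline, vehicle then ascending cumulative doses every 5 min, then naltrexone 0.1 mg/kg i.v. Plate at 52 °C, 60 s cutoff. Latency converted to %MPE; ED50 (95% CI) by linear regression.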

Activity calls are given as the source filed them.

Delta-type opioid receptor (Homo sapiens), sequence (P41143 whole entry): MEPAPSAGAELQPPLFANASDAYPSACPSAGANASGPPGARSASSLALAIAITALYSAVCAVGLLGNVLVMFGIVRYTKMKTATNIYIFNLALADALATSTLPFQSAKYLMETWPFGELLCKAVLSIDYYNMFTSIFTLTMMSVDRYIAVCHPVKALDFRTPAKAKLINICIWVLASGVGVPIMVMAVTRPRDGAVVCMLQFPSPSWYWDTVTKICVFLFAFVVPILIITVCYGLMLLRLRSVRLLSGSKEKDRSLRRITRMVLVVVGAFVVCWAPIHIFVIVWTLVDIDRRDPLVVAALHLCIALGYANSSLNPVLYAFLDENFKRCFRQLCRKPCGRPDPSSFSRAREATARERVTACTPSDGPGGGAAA
T1 sequence (P35372 whole entry): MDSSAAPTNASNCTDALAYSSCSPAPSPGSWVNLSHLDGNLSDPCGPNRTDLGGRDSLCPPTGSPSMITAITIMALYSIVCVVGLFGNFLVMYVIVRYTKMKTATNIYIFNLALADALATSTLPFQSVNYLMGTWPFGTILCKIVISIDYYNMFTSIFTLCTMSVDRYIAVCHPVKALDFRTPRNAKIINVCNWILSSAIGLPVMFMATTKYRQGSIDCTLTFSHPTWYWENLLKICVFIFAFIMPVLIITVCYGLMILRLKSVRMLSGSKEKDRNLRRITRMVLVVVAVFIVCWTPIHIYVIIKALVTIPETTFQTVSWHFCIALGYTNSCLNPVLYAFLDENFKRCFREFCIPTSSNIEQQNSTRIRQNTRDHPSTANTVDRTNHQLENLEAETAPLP
Kappa-type opioid receptor (Homo sapiens), sequence (P41145 whole entry): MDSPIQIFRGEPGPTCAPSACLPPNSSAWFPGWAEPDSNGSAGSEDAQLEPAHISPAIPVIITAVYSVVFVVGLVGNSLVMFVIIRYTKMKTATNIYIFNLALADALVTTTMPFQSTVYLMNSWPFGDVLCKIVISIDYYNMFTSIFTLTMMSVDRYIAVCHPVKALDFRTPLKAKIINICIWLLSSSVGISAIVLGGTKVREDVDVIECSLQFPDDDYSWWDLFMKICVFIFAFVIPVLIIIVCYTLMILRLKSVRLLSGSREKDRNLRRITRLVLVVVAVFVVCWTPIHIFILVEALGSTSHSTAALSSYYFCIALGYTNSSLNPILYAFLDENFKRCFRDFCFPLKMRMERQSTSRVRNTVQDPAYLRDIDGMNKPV

In the case of `CC[C@@H]1CN2CC[C@]3(C(=O)Nc4ccccc43)[C@@H]2C[C@@H]1/C(=C\OC)C(=O)OC` [CORYNOXINE B], the Activity in experiment [1] was -4.4%; in [2], 4.5%; on Mu-type opioid receptor [4], 45.4%; on Mu-type opioid receptor [5] it was 94.4%; in experiment [6] it was 65.5%; in experiment [7] it was 51.8%. The same compound had a Ki on Mu-type opioid receptor [3] of 110 nM.
With `CC[C@@H]1CN2CC[C@]3(C(=O)Nc4cccc(OC)c43)[C@@H]2C[C@@H]1/C(=C\OC)C(=O)OC`, the Activity in [1] was determined as 10.4%; in [2], 5%; at Mu-type opioid receptor [4], 7.3%; on Mu-type opioid receptor [5], 66.5%; in [6] it was 87.1%; in experiment [7], 23%. The same compound came in with a Ki at Mu-type opioid receptor [3] of 1720 nM.
For the compound `CC[C@@H]1CN2CC[C@@]3(C(=O)Nc4cccc(O)c43)[C@H]2C[C@@H]1/C(=C\OC)C(=O)OC`, the Activity in experiment [1] worked out at 0%; in experiment [2], 0.1%; on Mu-type opioid receptor [4], 13.1%; on Mu-type opioid receptor [5], 83.3%; in [6] it was 27.1%; in experiment [7] it was 37.3%. The same compound returned a Ki on Mu-type opioid receptor [3] of 789 nM.
Take `CC[C@@H]1CN2CC[C@@]3(C(=O)Nc4ccccc43)[C@@H]2C[C@@H]1/C(=C\OC)C(=O)OC` [CORYNOXINE]: the Activity in experiment [1] is -3.9%; in experiment [2] it was 3.8%; at Mu-type opioid receptor [4], 80.1%; at Mu-type opioid receptor [5] it was 97.8%; in experiment [6], 73.8%; in experiment [7] it was 75.3%. On Mu-type opioid receptor [3], this compound gave a Ki of 16.4 nM. In the experiment with Rattus norvegicus [8], the ED50 turned out to be 6.75 mg/kg.
Take `C=C[C@H]1CN2CCc3c([nH]c4cccc(OC)c34)[C@@H]2C[C@@H]1/C(=C\OC)C(=O)OC`: on Mu-type opioid receptor [3], the Ki was 410 nM.
On to `CC[C@@H]1C[N+]2([O-])CCc3c([nH]c4cccc(OC)c34)[C@H]2C[C@@H]1/C(=C\OC)C(=O)OC` (stereo partly drawn), for which the Activity is 5.1% in experiment [1]; 6.6% in [2]; 10.5% at Mu-type opioid receptor [4]; 84.6% on Mu-type opioid receptor [5]; 53.5% in experiment [6]; 80.9% in [7]. For the same compound, the Ki at Mu-type opioid receptor [3] worked out at 553 nM.
Take `O=C1CC[C@@]2(O)[C@H]3Cc4ccc(O)c5c4[C@@]2(CCN3CC2CC2)[C@H]1O5`: the outcome in the experiment on Rattus norvegicus [9] was inactive.

The values are drawn from ChEMBL document CHEMBL4808166, “Exploring the Chemistry of Alkaloids from Malaysian Mitragyna speciosa (Kratom) and the Role of Oxindoles on Human Opioid Receptors” (J Nat Prod, 2021).
